Source: PubChem
A selection: hits, their analogues and other compounds. The true share with any hit is near 1.6%.
FLuc inh counter: counter-screen for luciferase assay inhibitors: firefly luciferase inhibition; P08659; ATPLite firefly luciferase biochemical luminescence, 10 min; inhibition, % at 10 µM; 200,000 tested, 1.5% active; AID 1006;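 active = inhibition above about 50% when tested at 10 µM, limit read from the data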
Target sequence (P08659 whole entry, looked up): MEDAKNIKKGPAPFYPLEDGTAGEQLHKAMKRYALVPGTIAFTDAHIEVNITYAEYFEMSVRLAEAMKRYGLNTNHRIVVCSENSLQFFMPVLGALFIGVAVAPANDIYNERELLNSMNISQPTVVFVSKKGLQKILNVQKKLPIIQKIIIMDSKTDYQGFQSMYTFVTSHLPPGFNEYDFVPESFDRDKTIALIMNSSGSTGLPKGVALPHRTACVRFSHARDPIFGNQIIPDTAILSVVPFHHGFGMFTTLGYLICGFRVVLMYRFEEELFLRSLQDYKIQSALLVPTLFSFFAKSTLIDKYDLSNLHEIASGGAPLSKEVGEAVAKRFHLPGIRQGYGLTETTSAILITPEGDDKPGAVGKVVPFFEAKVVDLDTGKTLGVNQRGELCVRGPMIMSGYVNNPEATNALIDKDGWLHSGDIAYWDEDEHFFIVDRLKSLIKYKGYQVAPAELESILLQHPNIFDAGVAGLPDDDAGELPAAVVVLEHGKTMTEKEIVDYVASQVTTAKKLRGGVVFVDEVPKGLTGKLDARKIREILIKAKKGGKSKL
PPC-1+TRAIL kill: kills PPC-1 cancer cells in the presence of TRAIL; cell killing (% activity), % at 4 µM or 5 µM; PPC-1 cells + TRAIL, ATPLite viability luminescence; 220,000 tested, 0.41% active; AID 1443;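 active = cell killing above 50% in the first pass at 4 µM, then a duplicate retest at 5 µM averaging 50% or more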;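 note: plate controls were cells with TRAIL plus DMSO for no effect and medium-only wells lacking cells for full effect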
TRAIL sens C8: sensitizes caspase-8 expressing cells to TRAIL; 360,000 tested, 1% active; inhibition (viability loss, TRAIL sensitization), % at 10 µM; NB7+C8 cells + TRAIL, ATPlite viability luminescence; AID 624354;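 active = compounds causing at least 50% loss of cell viability in the single-dose screen, relative to plate controls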
FLuc stim CS: affects firefly luciferase, flagging false hits in luciferase stimulation screens | activation factor at 10 µM | AID 1027 | ATPlite luciferase biochemical, luminescence, 10 min; 0 = ATP-free wells, 1 = DMSO control | P08659 | 200,000 tested, under 10 active;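 active = luciferase activation factor, scaled between plate controls, of at least 2 with compound at 10 µM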
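Assay system: Luciferase/luciferin detection reagent, cell-free biochemical luciferase assay / Read-out: luciferase activation / Benchmarks: No-ATP low control, compound-free enzyme-plus-ATP high control / Medium: PBS buffer for ATP / Detection: luminescence measurement of luciferase light output / Schedule: 10 min at ambient temperature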
The depositor's hits bear a star; nt = no result given.

SMILES	FLuc inh counter	PPC-1+TRAIL kill	TRAIL sens C8	FLuc stim CS
Cc1nc2c(C(=O)Nc3ccc(N4CCCC(O)C4)cc3)snc2c(=O)[nH]1 (centres undefined)	nt	-4	20	nt
COC(=O)/C=C1\S/C(=N\N=C\CC(=O)OC)NC1=O	nt	2	16	nt
CCN(CC)c1ccc(NC(=O)c2ccc(Br)o2)cc1	53*	-14	32	0.5
Nc1nc(-c2ccc3c(c2)CCCC3)cs1	58*	29	11	0.4
Cn1sc(NC(=O)c2ccc(Cl)cc2)nc1=O	78*	25	50*	0.2
Cc1ccc(NC2=C/C(=N/S(=O)(=O)c3cccs3)c3ccccc3C2=O)cc1C	7	12	26	0.9
O=C(N/N=C/c1ccsc1)c1ccccn1	52*	0	19	0.5
CCOC(=O)N1N=C(c2ccc(C)cc2)CC1(O)C(F)(F)F (centres undefined)	54*	28	18	0.5
CCC(C(=O)NCC1CCCO1)N(C(=O)c1snc(C(N)=O)c1N)c1ccc(Cl)cc1 (centres undefined)	nt	nt	17	nt
CCN1CCCC1CNC(=O)c1ccc2c(c1)NC(=O)/C(=C\c1ccc(C)cc1)S2 (centres undefined)	nt	nt	79*	nt
CN(C)c1ccc(/C=N/N=C2/NC(=O)/C(=C/c3ccc([N+](=O)[O-])cc3)S2)cc1	89*	54*	87*	0.1
COc1ccc(N=Cc2[nH]c3ccccc3c2O)cc1	86*	21	0	0.1
O=C(Nc1ccc2c(c1)CCC2)c1ccccc1	62*	30	41	0.4
O=C1CCNc2cc3ccccc3cc21	2	52*	12	1
CC(C)Cc1nc2oc3c(NCCCN4CCOCC4)ncnc3c2c2c1CCC2	-7	18	17	1.1
COc1ccc(NC(=O)Cn2ncn3nc(-c4ccc(OC)cc4)cc3c2=O)cc1	nt	nt	24	nt
C#CCOCCOCCOCCNc1nc(N2CCN(C(=O)CCCCCCCCCCNC(=O)[C@H]([C@@H](C)CC)n3cc(CCCCCN)nn3)CC2)nc(N2CCN(C(=O)CCCCCCCCCCNC(=O)[C@@H]([C@H](C)O)n3cc(C)nn3)CC2)n1	nt	nt	92*	nt
C/C(N)=C(/C#N)C(=O)CSc1nc2ccccc2c(=O)n1-c1ccc(C)c(Cl)c1	-13	-2	6	1.1
NS(=O)(=O)c1ccc(CCNC(=O)c2cc(-c3ccc(Br)cc3)nc3ccccc23)cc1	4	27	5	1
COc1ccccc1N1CCN(CCS(=O)(=O)c2cc(Cl)ccc2Cl)CC1	nt	nt	-2	nt
Nc1nc2n(n1)C(=O)CC(c1ccccc1)N2 (centres undefined)	-5	nt	-2	1.1
Cc1cc(-c2csc3nc[nH]c(=S)c23)cc(C)c1C	-8	15	60*	1.1
COc1cc(-c2nc3cccc(C)n3c2NCC2CCCO2)ccc1O (centres undefined)	3	16	9	1
Cc1cc2nc(-c3cccnc3SCC(=O)NC3CC3)[nH]c2cc1C	70*	21	nt	0.3
Cc1ccc(-c2nnc(NC(=O)c3ccco3)o2)c(C)c1	nt	nt	55*	nt
SMILES	FLuc inh counter	PPC-1+TRAIL kill	TRAIL sens C8	FLuc stim CS
O=c1[nH]c(/C=C/c2ccccc2F)nc2ccccc12	nt	nt	79*	nt
CC(C)(C)c1ccc(C(=O)N/C(N)=N/c2nc3ccccc3o2)cc1	-4	6	6	1
O=C1NC(c2ccc(O)cc2)Nc2ccccc21 (centres undefined)	nt	nt	13	nt
O=C(CC(O)(CC(=O)OCc1ccccc1)C(=O)OCc1ccccc1)OCc1ccccc1	nt	nt	1	nt
COc1ccc2nc3cc(Cl)ccc3c(Nc3cc(CN4CCCC4)c(O)c(CN4CCCC4)c3)c2n1	nt	nt	79*	nt
Cc1cc(/C(N)=N/OC(=O)c2ccccc2Cl)no1	nt	37	61*	nt
O=C(Nc1sc2c(c1C(=O)O)CCCCC2)c1ccccc1F	61*	42	20	0.4
CCC(=O)Nc1nc(NCc2ccccc2OC)n(-c2ccccc2)n1	nt	nt	-10	nt
CCN(CC)S(=O)(=O)c1cc(C(=O)OCC(=O)Nc2ccc(-c3nc4ccc(C)cc4s3)cc2)ccc1F	19	28	74*	0.8
c1ccc2sc(Sc3ncnc4sccc34)nc2c1	64*	13	-13	0.4
C[C@@H]1CN([C@H](C)CO)C(=O)CCCn2nncc2CO[C@@H]1CN(C)C(=O)Nc1ccc2c(c1)OCO2	nt	nt	0	nt
O=C(Nc1nc(=O)c2ccccc2s1)c1ccc(F)cc1	54*	18	55*	0.5
O=C(Nc1ccc(-c2nc3cc(Cl)ccc3o2)cc1)C1CCCO1 (centres undefined)	30	6	23	0.7
Cc1cc(C=C2C(=O)c3ccccc3C2=O)c(C)n1-c1ccc(C(=O)O)cc1	-7	8	6	1.1
CCCc1cc(=O)oc2cc(C)cc(OCC(=O)Nc3cccnc3)c12	nt	nt	6	nt
O=C(/C=C/c1ccccc1)Nc1cc(NC(=O)/C=C/c2ccccc2)cc(C(=O)O)c1	nt	nt	-2	nt
O=C(Nc1nc2c(s1)CN(Cc1ccccc1)CC2)C1CCC1	1	12	1	1
CCOC(=O)c1sc2nc(C)nc(SC(C)C(=O)NC3CC3)c2c1C (centres undefined)	nt	nt	10	nt
Fc1ccccc1CSc1ccc(-c2ccco2)nn1	78*	16	40	0.2
CCOc1ccc(C(=O)N/N=C/c2cccc3cccnc23)cc1	43	15	19	0.6
Cc1cccc(NC(=O)N2CCCC2C(=O)Nc2ccccc2)c1 (centres undefined)	-7	13	-18	1.1
COc1ccc(N=CC2=C(O)c3ccccc3C2=O)cc1	92*	7	88*	0.1
COc1cc(Cn2nnc3ccccc32)cc(Br)c1O	nt	nt	-4	nt
O=C(Nc1ccccn1)c1ccc(-c2ccccc2)cc1	nt	nt	82*	nt
CCOC(=O)c1c(C)sc2c1N(C(=O)CCl)c1cc(Cl)ccc1S2	-6	5	55*	1.1
SMILES	FLuc inh counter	PPC-1+TRAIL kill	TRAIL sens C8	FLuc stim CS
COc1cc(F)c(S(=O)(=O)N2CCOc3ccccc32)cc1OC	nt	nt	3	nt
CCOC(=O)C1CCCN(Cc2ccc(OC)c(OCc3ccccc3)c2)C1 (centres undefined)	nt	nt	-9	nt
O=C(c1ccoc1)N1CCN(c2cc(-c3ccncc3)nc3cc(-c4cccc(Cl)c4)nn23)CC1	nt	nt	19	nt
Nc1nc(N)c2c(ccc3c2ccn3Cc2cccc([N+](=O)[O-])c2)n1	nt	nt	97*	nt
COCCNC(=O)c1ccc2c3n(nc2c1)-c1ccc(C)cc1CO3	nt	43	30	nt
COc1ccc(NC(=O)CCC(=O)c2cccs2)cc1Cl	nt	nt	-4	nt
O=C(OCC(=O)N1CCN(Cc2ccccc2)CC1)c1cc(Cl)ccc1[N+](=O)[O-]	nt	nt	-6	nt
O=c1c2oc3nc4c(cc3c2ncn1CCCc1ccccc1)CCCC4	nt	-8	22	nt
Cn1ncc2c(O/N=C(\N)c3ccc(C(C)(C)C)cc3)ncnc21	nt	19	92*	nt
CC1=CC(=C2C(=O)c3ccccc3C2=O)C=C(C)O1	2	14	26	1
Cc1cc(/C=N/NC(=O)COc2cccc3cccnc23)c(C)n1-c1ccc(O)cc1	57*	14	-11	0.4
O=C(O/N=C1\CCCc2ccccc21)c1ccc(F)cc1	87*	9	-2	0.1
